Source: paper PMC4826778 (Bioconjugate chemistry, 2015)
Each block holds one compound with its values, some of them ahead of it.

Experiments:
[1] = Photophysical characterization; assay type: physicochemical; conditions: for ΦF: reference quinine sulfate
[2] = Frequency-domain fluorescence lifetime measurements in solution; assay type: physicochemical
Procedure, shortened: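 Frequency-domain lifetimes were measured in solution (MeOH) in a 2 × 10 mm quartz cuvette at 18 °C. Excitation was a frequency-modulated 280 nm LED, with emission collected through a 305 nm long-pass filter. PPO in ethanol (τ = 1.4 ns) served as lifetime reference. Modulation-phase data were fitted to a multi-exponential decay model, judged by residuals and χ².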

[3] = Kinetic analysis of SPAAC reaction by 1H NMR; conditions: reaction with cyclooctyne 5 in ACN-d6/D2O (3:1, v/v)
[4] = Water solubility of azido nucleosides; assay type: physicochemical
[5] = Parallel artificial membrane permeability assay; assay type: in vitro ADME; conditions: for % Fraction Absorbed / Log Pe: 75 μM; for % Fraction Absorbed: 16 h, ambient temperature; for Log Pe: log of the effective permeability coefficient
Procedure, shortened: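 PAMPA used a polycarbonate filter (0.45 μm pore) coated for 5 min with lecithin (1% or 4% in dodecane). Donor wells held test compound at 75 μM in 5% DMSO/PBS; acceptor wells held PBS. Plates were incubated 16 h at ambient temperature with gentle shaking. Acceptor concentration was measured by UV-Vis against a theoretical-equilibrium solution. Log Pe was calculated by the Wohnsland–Faller equation; at least triplicate.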

MCF-7 cells [6] = test: MTT cell toxicity assay; assay type: cell-based; conditions: 24 h exposure, click reaction of cyclooctyne 5 with azide 2 or 21
Procedure, shortened: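 MCF-7 cells were seeded at 1 × 10⁴ cells/mL and exposed to a range of concentrations of azide and cyclooctyne for 24 h at 37 °C in 5% CO₂. MTT (5 mg/mL solution) was added for 4 h. Medium was removed, DMSO added, and OD read at 595 nm. Viability was calculated as OD sample / OD untreated control × 100%.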

MCF-7 cells [7] = test: Fluorescence microscopy of in-cell click reaction; assay type: cell-based; conditions: 1 μM azide and 1 μM cyclooctyne 5
Procedure, shortened: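 MCF-7 cells were seeded at 5 × 10⁵ cells/mL on chambered coverglass and grown overnight at 37 °C in DMEM/F12 with 5% FBS. Azide (1 μM in reduced-serum medium) was added for 4 h, followed by three PBS (pH 7.5) washes. Cyclooctyne (1 μM) was then added for 16 h at 37 °C, followed by three more washes. Imaging used 360/40 excitation and 470/40 emission filters. Controls were azide only, cyclooctyne only, and preformed adduct. 0.1% trypan blue was used for quenching.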

[8] = reaction of 5 with benzyl azide in the same solvent system; cited from earlier work
[9] = In 50 mM phosphate buffer pH 7.0

εmax [1]: 7100 M^−1cm^1
λmax(emi) [1, 9]: 339/434
λmax(emi) ([1]; In DMSO): 331/419
Brightness ([1]; In MeOH): 0.06 M^−1cm^1
Stokes shift ([1]; In MeOH): 58 nm
λmax(abs) ([1]; In MeOH): 269 nm
λmax(emi) ([1]; In MeOH): 327/412
ΦF ([1]; In MeOH): 0.009
Compound: 5-(1,2,3-Triazol-1H-yl)uridine-MFCO adduct [Compound 27]

εmax [1]: 16400 M^−1cm^1
λmax(emi) [1, 9]: 399 nm
λmax(emi) ([1]; In DMSO): 397 nm
Brightness ([1]; In MeOH): 0.10 M^−1cm^1
Stokes shift ([1]; In MeOH): 111 nm
λmax(abs) ([1]; In MeOH): 271 nm
λmax(emi) ([1]; In MeOH): 399 nm
λmax(exc) ([1]; In MeOH): 288 nm
ΦF ([1]; In MeOH): 0.006
τ1 ([2]; In MeOH): 0.10 ns
τ2 ([2]; In MeOH): 0.90 ns
τ3 ([2]; In MeOH): 5.30 ns
f1 ([2]; In MeOH, fractional contribution of τ1): 0.46%
f2 ([2]; In MeOH, fractional contribution of τ2): 0.39%
f3 ([2]; In MeOH, fractional contribution of τ3): 0.15%
τaverage ([2]; in vitro (methanol solution)): 1.20 ns
Compound: 8-(1,2,3-Triazol-1H-yl)adenosine-MFCO adduct [Compound 17]

water solubility [4]: easily water soluble
Compound: [N-]=[N+]=Nc1nc2c(N)ncnc2n1[C@@H]1O[C@H](CO)[C@@H](O)[C@H]1O [Compound 1, 8-azidoadenosine]
second order rate constant [3]: 0.11 M⁻¹ s⁻¹

fluorescence of azide substrate [1]: no fluorescence
% Fraction Absorbed [5]: 18%
Log Pe [5]: −0.5 cm/s
water solubility [4]: easily water soluble
Compound: [N-]=[N+]=Nc1nc2c(N)ncnc2n1[C@@H]1O[C@H](CO)[C@@H](O)[C@@H]1O [Compound 2, 8-azido-9-(β-D-arabinofuranosyl)adenine]
Permeability (fraction absorbed) ([5]; 150 μM concentration): b Permeability for 2 at a 150 μM concentration was also 18%.
non-cytotoxic dosage (MCF-7 cells [6]): 1 µM
fluorescence localization in live cells (MCF-7 cells [7]): strong fluorescent localization to the nucleus

% Fraction Absorbed [5]: 20%
Log Pe [5]: −0.5 cm/s
Compound: [N-]=[N+]=Nc1nc2c(N)ncnc2n1[C@H]1C[C@H](O)[C@@H](CO)O1 [Compound 4, 8-azido-2′-deoxyadenosine]

Compound: OCC1C2CCC#CCCC12 (stereo not shown) [Compound 5]
non-cytotoxic dosage (MCF-7 cells [6]): 1 µM
second order rate constant k [8]: 0.14 M⁻¹ s⁻¹

% Fraction Absorbed [5]: 22%
Log Pe [5]: −0.5 cm/s
Compound: [N-]=[N+]=Nc1nc(N)c2ncn([C@@H]3O[C@H](CO)[C@@H](O)[C@H]3O)c2n1 [Compound 19, 2-azidoadenosine]
fluorescence localization in live cells (MCF-7 cells [7]): fluorescence localized in the nucleus

fluorescence of azide substrate [1]: no noticeable fluorescence
Compound: [N-]=[N+]=Nc1cn([C@@H]2O[C@H](CO)[C@@H](O)[C@H]2O)c(=O)[nH]c1=O [Compound 21, 5-azidouridine]
non-cytotoxic dosage (MCF-7 cells [6]): 1 µM
fluorescence localization in live cells (MCF-7 cells [7]): fluorescence localized in the nucleus
